Data set [1] deals with Staphylococcus aureus. Nature of the data set: Antimicrobial activity against Staphylococcus aureus ATCC 25923 by microbroth dilution method. The format is functional. The essentials:
(§1)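 Two-fold serial broth microdilution in 96-well microtest plates, run against four Gram-positive strains, five Gram-negative strains and two fungi.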

The subject of a further data set is Micrococcus luteus. As to the kind of experiment: Antimicrobial activity against Micrococcus luteus ATCC 4698 by microbroth dilution method. Type of data set: functional. The essentials:
as §1

For a further data set, the system named is Bacillus. Nature of the data set: Antimicrobial activity against Bacillus proteus by microbroth dilution method. The format is functional. In a few lines: as §1
Data set [2] deals with Candida. As to the kind of experiment: Antimicrobial activity against Candida mycoderma by microbroth dilution method. The format is functional. The essentials:
as §1

Data set [3] in a line: Antimicrobial activity against Eberthella typhosa by microbroth dilution method. Type of data set: functional. In a few lines: as §1
The next data set deals with Candida albicans. Nature of the data set: Antimicrobial activity against Candida albicans by microbroth dilution method. The format is functional. The essentials: as §1
Data set [4] can be described thus: Lipophilicity, log P of the compound by UV-Vis spectrophotometric method based saturation shake flask assay. Conditions: octanol/water; call rule not given here. Type of data set: physicochemical. In a few lines: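 Log P measured by the traditional saturation shake-flask partition, with compound quantified by UV-vis spectrophotometry.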
The next data set deals with Bacillus subtilis. As to the kind of experiment: Antimicrobial activity against Bacillus subtilis by microbroth dilution method. The format is functional. The essentials:
as §1

For data set [5], the system named is Staphylococcus aureus. As to the kind of experiment: Antimicrobial activity against methicillin-resistant Staphylococcus aureus N315 by microbroth dilution method. Type of data set: functional.
For data set [6], the system named is Escherichia coli. Nature of the data set: Antimicrobial activity against Escherichia coli DH52 by microbroth dilution method. Type of data set: functional. In a few lines:
as §1

For data set [7], the system named is Pseudomonas aeruginosa. As to the kind of experiment: Antimicrobial activity against Pseudomonas aeruginosa by microbroth dilution method. The format is functional. In a few lines: as §1
The next data set concerns Shigella dysenteriae. As to the kind of experiment: Antimicrobial activity against Shigella dysenteriae by microbroth dilution method. Type of data set: functional.
Data set [8] concerns Candida. As to the kind of experiment: Potency index, ratio of MIC of fluconazole to MIC of compound against Candida mycoderma by microbroth dilution method. Type of data set: functional.
Data set [9] concerns Pseudomonas aeruginosa. As to the kind of experiment: Potency index, ratio of MIC of chloromycin to MIC of compound against Pseudomonas aeruginosa by microbroth dilution method. The format is functional.
For a further data set, the target named is Albumin (Bos taurus, UniProt P02769). Nature of the data set: Binding affinity to BSA at pH 7.4 by UV-vis absorption spectroscopic method. Type of data set: ADME. Conditions: cattle, isolated protein.
Data set [10] deals with Staphylococcus aureus. As to the kind of experiment: Potency index, ratio of MIC of chloromycin to MIC of compound against methicillin-resistant Staphylococcus aureus N315 by microbroth dilution method. Type of data set: functional.
Data set [11] has as its system Escherichia coli. As to the kind of experiment: Potency index, ratio of MIC of chloromycin to MIC of compound against Escherichia coli DH52 by microbroth dilution method. The format is functional.

In brackets after ≈: the same amount, converted by molar mass.

Chain of Albumin (P02769 whole entry): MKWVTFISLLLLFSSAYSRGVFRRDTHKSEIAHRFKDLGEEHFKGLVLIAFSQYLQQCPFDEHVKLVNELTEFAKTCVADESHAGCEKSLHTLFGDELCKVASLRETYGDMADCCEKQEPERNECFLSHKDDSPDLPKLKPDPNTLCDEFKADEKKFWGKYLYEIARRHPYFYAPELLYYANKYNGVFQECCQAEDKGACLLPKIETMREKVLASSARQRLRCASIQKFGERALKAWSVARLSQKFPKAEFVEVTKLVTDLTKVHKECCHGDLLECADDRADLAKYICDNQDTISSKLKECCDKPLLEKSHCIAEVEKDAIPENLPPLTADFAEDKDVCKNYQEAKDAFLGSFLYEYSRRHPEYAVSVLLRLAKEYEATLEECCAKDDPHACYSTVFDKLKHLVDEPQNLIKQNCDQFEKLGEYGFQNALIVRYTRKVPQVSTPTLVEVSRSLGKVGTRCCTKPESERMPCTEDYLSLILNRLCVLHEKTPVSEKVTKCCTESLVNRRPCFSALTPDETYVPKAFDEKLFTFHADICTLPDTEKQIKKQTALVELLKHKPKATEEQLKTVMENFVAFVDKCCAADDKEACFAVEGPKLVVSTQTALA

Turning to `ClCc1nc2ccccc2[nH]1`, the minimum inhibitory concentration (MIC) is above 512 µg/mL against Staphylococcus aureus [1]; 512 µg/mL (≈ 3070 µM) against Micrococcus luteus; above 512 µg/mL against Bacillus; above 512 µg/mL against Candida [2]; 512 µg/mL (≈ 3070 µM) in data set [3]; 512 µg/mL (≈ 3070 µM) against Candida albicans. In addition, the minimal inhibitory concentration (MIC) against Bacillus subtilis was above 512 µg/mL; against Staphylococcus aureus [5] it was above 512 µg/mL; against Escherichia coli [6], 256 µg/mL (≈ 1540 µM); against Pseudomonas aeruginosa [7] it was above 512 µg/mL; in the data set with Shigella dysenteriae it was 512 µg/mL (≈ 3070 µM). In addition, the logP in data set [4] (read-out: logP) is 1.44.
Take `Cc1c(C(=O)NNCc2nc3ccccc3[nH]2)sc(C(=O)NNCc2nc3ccccc3[nH]2)c1C`: the MIC in the data set with Staphylococcus aureus [1] was above 512 µg/mL; against Micrococcus luteus, 256 µg/mL (≈ 524 µM); against Bacillus, 256 µg/mL (≈ 524 µM); in the data set on Candida [2], 256 µg/mL (≈ 524 µM); in data set [3], 512 µg/mL (≈ 1050 µM); against Candida albicans, above 512 µg/mL. For the same molecule, the MIC against Bacillus subtilis was 128 µg/mL (≈ 262 µM); in the data set on Staphylococcus aureus [5], above 512 µg/mL; in the data set with Escherichia coli [6] it was 512 µg/mL (≈ 1050 µM); against Pseudomonas aeruginosa [7], above 512 µg/mL; with Shigella dysenteriae it was 512 µg/mL (≈ 1050 µM). The logP in data set [4] (read-out: logP) turned out to be 1.25.
Regarding `Cc1c(C(=O)NN)sc(C(=O)NNCc2nc3ccccc3[nH]2)c1C`, the MIC turned out to be 256 µg/mL (≈ 714 µM) against Staphylococcus aureus [1]; 128 µg/mL (≈ 357 µM) against Micrococcus luteus; 128 µg/mL (≈ 357 µM) with Bacillus; 128 µg/mL (≈ 357 µM) with Candida [2]; 64 µg/mL (≈ 179 µM) in data set [3]; 256 µg/mL (≈ 714 µM) against Candida albicans. The minimum inhibitory concentration (MIC) against Bacillus subtilis was 64 µg/mL (≈ 179 µM); in the data set on Staphylococcus aureus [5], 256 µg/mL (≈ 714 µM); against Escherichia coli [6], 512 µg/mL (≈ 1430 µM); against Pseudomonas aeruginosa [7], 256 µg/mL (≈ 714 µM); against Shigella dysenteriae, 512 µg/mL (≈ 1430 µM). Also, the logP in data set [4] (read-out: logP) was determined as 0.84.
Consider `CCCCCCCCCCn1c(CNNC(=O)c2sc(C(=O)NNCc3nc4ccccc4n3CCCCCCCCCC)c(C)c2C)nc2ccccc21`, for which the MIC amounted to 2 µg/mL (≈ 2.6 µM) with Staphylococcus aureus [1]; 16 µg/mL (≈ 20.8 µM) with Micrococcus luteus; 8 µg/mL (≈ 10.4 µM) against Bacillus; 2 µg/mL (≈ 2.6 µM) with Candida [2]; 4 µg/mL (≈ 5.2 µM) in data set [3]; 4 µg/mL (≈ 5.2 µM) in the data set on Candida albicans. Besides, the minimum inhibitory concentration (MIC) turned out to be 4 µg/mL (≈ 5.2 µM) in the data set on Bacillus subtilis; 2 µg/mL (≈ 2.6 µM) in the data set on Staphylococcus aureus [5]; 4 µg/mL (≈ 5.2 µM) with Escherichia coli [6]; 4 µg/mL (≈ 5.2 µM) in the data set with Pseudomonas aeruginosa [7]; 8 µg/mL (≈ 10.4 µM) against Shigella dysenteriae. In addition, the Ratio came to 2 in the data set on Candida [8], 8 with Pseudomonas aeruginosa [9], 8 with Staphylococcus aureus [10] and 8 in the data set with Escherichia coli [11]. Also, at Albumin, the outcome was Active. In [4], the logP entry was “ND(Insoluble)”.

The values above are taken from ChEMBL document CHEMBL2203243, “Synthesis and biological evaluation of novel benzimidazole derivatives and their binding behavior with bovine serum albumin” (Eur J Med Chem, 2012).
